Experimental data from ChEMBL document CHEMBL4376844, “A Novel Decalin-Based Bicyclic Scaffold for FKBP51-Selective Ligands” (J Med Chem, 2020).
Calls of active or inactive are those of the source. The rule behind the calls is not given here.

How the values were obtained:
[1] = molecular target: T1, Peptidyl-prolyl cis-trans isomerase FKBP5 (Homo sapiens, UniProt Q13451); assay: Inhibition of human full length N-terminal His-tagged/C-terminal FLAG tagged FKBP51 expressed in Escherichia coli BL21 (DE3) cells incubated for 30 mins by competitive fluorescence polarization assay
T1 sequence (Q13451 whole entry): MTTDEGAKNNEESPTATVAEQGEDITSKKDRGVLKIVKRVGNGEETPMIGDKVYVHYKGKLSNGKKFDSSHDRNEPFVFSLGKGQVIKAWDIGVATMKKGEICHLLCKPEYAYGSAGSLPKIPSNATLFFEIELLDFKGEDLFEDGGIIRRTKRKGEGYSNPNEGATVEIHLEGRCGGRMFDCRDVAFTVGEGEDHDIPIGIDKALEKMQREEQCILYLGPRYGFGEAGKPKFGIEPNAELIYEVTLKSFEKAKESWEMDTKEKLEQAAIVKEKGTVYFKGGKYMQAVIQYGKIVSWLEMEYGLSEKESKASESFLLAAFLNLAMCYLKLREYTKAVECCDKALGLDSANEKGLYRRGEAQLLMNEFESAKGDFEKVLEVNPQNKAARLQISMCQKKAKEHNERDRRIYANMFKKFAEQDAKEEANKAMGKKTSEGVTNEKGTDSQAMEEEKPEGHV

[2] = molecular target: T2, Peptidyl-prolyl cis-trans isomerase FKBP4 (Homo sapiens, UniProt Q02790); assay: Inhibition of human full length N-terminal His-tagged/C-terminal FLAG tagged FKBP52 expressed in Escherichia coli BL21 (DE3) cells incubated for 30 mins by competitive fluorescence polarization assay; details: 0.5 h
T2 sequence (Q02790 whole entry): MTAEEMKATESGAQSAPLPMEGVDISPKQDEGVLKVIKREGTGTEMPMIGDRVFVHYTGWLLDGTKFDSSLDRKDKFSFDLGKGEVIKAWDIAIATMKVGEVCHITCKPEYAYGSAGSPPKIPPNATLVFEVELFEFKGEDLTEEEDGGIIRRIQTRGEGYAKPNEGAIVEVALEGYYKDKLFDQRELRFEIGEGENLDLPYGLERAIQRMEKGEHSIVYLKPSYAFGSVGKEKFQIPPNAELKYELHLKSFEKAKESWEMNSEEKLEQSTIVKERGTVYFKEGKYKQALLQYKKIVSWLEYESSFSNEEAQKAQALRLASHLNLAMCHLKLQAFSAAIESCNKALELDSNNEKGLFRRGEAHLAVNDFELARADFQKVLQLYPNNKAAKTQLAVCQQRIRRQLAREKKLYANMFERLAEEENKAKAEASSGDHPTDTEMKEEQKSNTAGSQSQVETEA

[3] = molecular target: T3, Peptidyl-prolyl cis-trans isomerase FKBP5 (Homo sapiens) (UniProt Q13451); assay: Inhibition of human full length N-terminal His-tagged/C-terminal FLAG tagged FKBP51 expressed in Escherichia coli BL21 (DE3) cells at >=10 uM incubated for 30 mins by competitive fluorescence polarization assay
T3 sequence (whole entry): T1 sequence (Q13451 whole entry)

[4] = Solubility of compound; format: physicochemical
[5] = molecular target: Cytochrome P450 3A4 (Homo sapiens, UniProt P08684); assay: Inhibition of CYP3A4 (unknown origin); format: ADME
[6] = test system: KB; assay: Cytotoxicity against human KB/HeLa cells overexpressing FKBP51 assessed as cell death up to 60 uM incubated for 72 hrs by propidium iodide staining based flow cytometry analysis; format: functional
Method in brief: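 KB cells exposed to a range of compound doses for 72 h. 1×10^5 cells washed in PBS, then permeabilized in 0.1% sodium citrate, 0.1% Triton X-100 and 50 µg/mL propidium iodide for 30 min at 4°C in the dark. Nuclear DNA content read by flow cytometry on a log scale with debris gated out by forward scatter; % hypodiploid nuclei taken as dead cells. Four experiments, each in triplicate.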

Chain of Cytochrome P450 3A4 (P08684 whole entry): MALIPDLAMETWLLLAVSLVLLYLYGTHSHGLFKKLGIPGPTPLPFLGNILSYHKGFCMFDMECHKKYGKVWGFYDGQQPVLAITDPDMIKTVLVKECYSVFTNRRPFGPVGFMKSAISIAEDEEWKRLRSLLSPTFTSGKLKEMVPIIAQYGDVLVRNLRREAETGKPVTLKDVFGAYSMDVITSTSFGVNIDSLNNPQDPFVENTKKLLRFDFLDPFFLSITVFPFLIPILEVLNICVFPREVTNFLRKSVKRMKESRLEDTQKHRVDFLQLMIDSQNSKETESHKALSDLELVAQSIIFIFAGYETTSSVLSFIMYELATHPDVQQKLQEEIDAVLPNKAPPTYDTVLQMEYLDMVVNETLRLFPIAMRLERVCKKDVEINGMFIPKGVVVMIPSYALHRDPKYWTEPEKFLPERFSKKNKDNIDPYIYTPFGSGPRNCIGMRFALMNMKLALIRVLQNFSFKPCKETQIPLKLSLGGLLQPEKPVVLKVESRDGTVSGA

Row | Structure (SMILES) | Ki [1] [µM] | inhibition (INH) [2] | inhibition [3] | solubility [4] [µM] | other results
1 | COc1ccc(CC[C@@H](OC(=O)[C@@H]2CCCCN2C(=O)[C@@H]2CC=C[C@@H]3CCC[C@H]32)c2cccc(OCC(=O)O)c2)cc1OC | 7.8 | Not Active |  |  | 
2 | COc1ccc(CC[C@@H](OC(=O)[C@@H]2CCCCN2C(=O)[C@@H]2CCC(=O)[C@@H]3CCC[C@H]32)c2cccc(OCC(=O)O)c2)cc1OC | 3.1 | Not Active |  |  | 
3 | COc1ccc(CCC(OC(=O)C2CCCCN2C(=O)[C@@H]2CCC(=O)[C@@H]3CCCC[C@H]32)c2cccc(OCCN3CCOCC3)c2)cc1OC (single isomer, unassigned) | 0.23 | Not Active |  |  | 
4 | COc1ccc(CC[C@@H](OC(=O)[C@@H]2CCCCN2C(=O)C2=CCc3ccccc32)c2cccc(OCC(=O)O)c2)cc1OC |  |  | inactive | > 10 | 
5 | COc1ccc(CC[C@@H](OC(=O)[C@@H]2CCCCN2C(=O)[C@@H]2CCC(O)[C@@H]3CCCC[C@@H]23)c2cccc(OCCN3CCOCC3)c2)cc1OC (stereo not given in full) |  | Not Active |  |  | 
6 | COc1ccc(CC[C@@H](OC(=O)[C@@H]2CCCCN2C(=O)[C@H]2[C@@H]3CCCC[C@H]3C=C[C@@H]2C)c2cccc(OCC(=O)O)c2)cc1OC | 2 | Not Active |  |  | 
7 | COc1ccc(CC[C@@H](OC(=O)[C@@H]2CCCCN2C(=O)[C@@H]2CC=C[C@@H]3CCCC[C@H]32)c2cccc(OCC(=O)O)c2)cc1OC | 2.4 | Not Active |  |  | 
8 | COc1ccc(CCC(OC(=O)C2CCCCN2C(=O)[C@H]2[C@@H]3CCCC[C@H]3C(=O)C[C@@H]2C)c2cccc(OCCN3CCOCC3)c2)cc1OC (single isomer, unassigned) | 0.33 | Not Active |  |  | 
9 | COc1ccc(CC[C@@H](OC(=O)[C@@H]2CCCCN2C(=O)c2nccc3ccccc23)c2cccc(OCC(=O)O)c2)cc1OC |  |  | inactive | > 10 | 
10 | COc1ccc(CC[C@@H](OC(=O)[C@@H]2CCCCN2C(=O)[C@@H]2CCC[C@@H]3CCC[C@H]32)c2cccc(OCC(=O)O)c2)cc1OC | 2.6 | Not Active |  |  | 
11 | COc1ccc(CC[C@@H](OC(=O)[C@@H]2CCCCN2C(=O)[C@H]2[C@@H]3CCCC[C@H]3CC[C@@H]2C)c2cccc(OCC(=O)O)c2)cc1OC | 0.49 | Not Active |  |  | 
12 | COc1ccc(CC[C@@H](OC(=O)[C@@H]2CCCCN2C(=O)c2cccc3cccnc23)c2cccc(OCC(=O)O)c2)cc1OC |  |  | inactive | > 10 | 
13 | COc1ccc(CCC(OC(=O)C2CCCCN2C(=O)[C@@H]2CC(=O)C[C@@H]3CCCC[C@H]32)c2cccc(OCCN3CCOCC3)c2)cc1OC (single isomer, unassigned) | 1.3 | Not Active |  |  | 
14 | COc1ccc(CC[C@@H](OC(=O)[C@@H]2CCCCN2C(=O)c2ccnc3ccccc23)c2cccc(OCC(=O)O)c2)cc1OC |  |  | inactive | > 10 | 
15 | COc1ccc(CC[C@@H](OC(=O)[C@@H]2CCCCN2C(=O)[C@@H]2CCC[C@@H]3CCCC[C@H]32)c2cccc(OCC(=O)O)c2)cc1OC | 0.81 | Not Active |  |  | IC50 [5]: 8.4 µM
16 | COc1ccc(CC[C@@H](OC(=O)[C@@H]2CCCCN2C(=O)c2cccc3ccccc23)c2cccc(OCC(=O)O)c2)cc1OC |  |  | inactive | > 10 | Activity [6]: inactive
17 | COc1ccc(CC[C@@H](OC(=O)[C@@H]2CCCCN2C(=O)c2cccc3c2CCCC3)c2cccc(OCC(=O)O)c2)cc1OC |  |  | inactive | > 10 | 
18 | COc1ccc(CCC(OC(=O)C2CCCCN2C(=O)[C@@H]2CC=C[C@@H]3CCCC[C@H]32)c2cccc(OCCN3CCOCC3)c2)cc1OC (single isomer, unassigned) | 2.6 | Not Active |  |  | 
19 | COc1ccc(CC[C@@H](OC(=O)[C@@H]2CCCCN2C(=O)[C@@H]2CCCc3ccccc32)c2cccc(OCC(=O)O)c2)cc1OC |  |  | inactive | > 10 | 
20 | COc1ccc(CC[C@@H](OC(=O)[C@@H]2CCCCN2C(=O)[C@@H]2C[C@H]3OC(C)(C)O[C@H]3[C@@H]3CCCC[C@H]32)c2cccc(OCCN3CCOCC3)c2)cc1OC | 8.2 | Not Active |  |  | 
21 | COc1ccc(CC[C@@H](OC(=O)[C@@H]2CCCCN2C(=O)[C@@H]2CC(=O)C[C@@H]3CCC[C@H]32)c2cccc(OCC(=O)O)c2)cc1OC | 28 | Not Active |  |  | 
22 | COc1ccc(CCC(OC(=O)C2CCCCN2C(=O)[C@H]2[C@@H]3CCCC[C@H]3C=C[C@@H]2C)c2cccc(OCCN3CCOCC3)c2)cc1OC (single isomer, unassigned) | 1.9 | Not Active |  |  | 
